Data taken from ChEMBL document CHEMBL4610016, “Synthesis, biological evaluation and anti-proliferative mechanism of fluorine-containing proguanil derivatives” (Bioorg Med Chem, 2020).
pIC50: −log10 of the molar value. Active and inactive are the calls of the source. The calls are words filed in the database; no cut-off is given here.

What was measured:
[1] = target: T1, AMP-activated protein kinase, AMPK (Homo sapiens) (UniProt P54646+O43741+P54619+Q9UGJ0+Q9Y478+Q13131+Q9UGI9); test: Activation of AMPK in human T24 cells assessed as decrease in p70S6K phosphorylation at 2 uM measured upto 12 hrs by Western blot analysis; assay type: cell-based; conditions: T-24
Outline: (§1)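 Western blot of bladder cancer cells treated at 2 μM over a 0–12 h time course; separately, a 0–2 μM series was run for 12 h. Lysates were resolved by 8% or 10% SDS-PAGE, transferred to PVDF, and blocked in 5% milk/TBST for 1 h. Primary antibodies were applied overnight at 4 °C and secondaries for 1 h. Phospho- and total AMPK, mTOR, p70S6K and 4EBP1 were probed. Band density was normalized to β-actin, and the mean of 3 independent experiments is reported.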

A549 [2] = test: Inhibition of cell migration in human A549 cells at 2 uM incubated for 24 and 48 hrs by cellular scratch assay based microscopic analysis; assay type: functional
Outline: (§2)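 Scratch wound assay. Cells were grown to confluence and scratched with a 10 μL tip, then washed twice with PBS. Compound was added in serum-free medium: 3 μM for UMUC3 and T24, 2 μM for A549. Gaps were photographed at 0, 24 and 48 h, and wound closure distance was measured. Three independent repeats were run.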

T-24 [3] = test: Antiproliferative activity against human T24 cells assessed as reduction in cell viability incubated for 72 hrs by MTT assay; assay type: functional, cell-based; conditions: T-24, 72 h
HCT-116 [4] = test: Inhibition of colony formation in human HCT116 cells at 2 uM incubated for 6 to 8 days by crystal violet staining based assay; assay type: functional, cell-based
Outline: (§3)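 Colony formation: 8.0×10³ cells per well were seeded, and treatment began after 24 h, in triplicate, for 6–8 days. Ranges were 0–8 μM for UMUC3, T24 and HCT116, 0–4 μM for A2780, and 0–2 μM for A549. Cells were fixed in 10% formaldehyde and stained with 0.1% crystal violet. Colonies were counted, and absorbance was read at 490 nm. Data are the mean of 3 independent experiments.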

[5] = target: T1, AMP-activated protein kinase, AMPK (Homo sapiens); test: Activation of AMPK in human T24 cells assessed as increase in AMPK phosphorylation at 2 uM measured upto 12 hrs by Western blot analysis; assay type: cell-based; conditions: T-24; outline: as §1
A549 [6] = test: Antiproliferative activity against human A549 cells assessed as reduction in cell viability incubated for 72 hrs by MTT assay; assay type: functional, cell-based; conditions: A549, 72 h
Outline: (§4)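 Cells were seeded at 6.0×10³ per well and left 12 h, then treated in triplicate for 72 h. Ranges were 0–8 μM for UMUC3, T24, A2780 and HCT116, and 0–4 μM for A549. MTT (2 mg/mL) replaced the medium for 6 h at 37 °C, followed by DMSO solubilization and OD 490 nm. IC50 was taken as the mean of triplicate measurements. Cells were kept at 37 °C, 5% CO₂.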

HCT-116 [7] = test: Antiproliferative activity against human HCT116 cells assessed as reduction in cell viability incubated for 72 hrs by MTT assay; assay type: functional, cell-based; conditions: HCT-116, 72 h
[8] = target: T1, AMP-activated protein kinase, AMPK (Homo sapiens); test: Activation of AMPK in human T24 cells assessed as decrease in mTOR phosphorylation at 2 uM measured upto 12 hrs by Western blot analysis; assay type: cell-based; conditions: T-24; outline: as §1
T-24 [9] = test: Inhibition of cell migration in human T24 cells at 3 uM incubated for 24 and 48 hrs by cellular scratch assay based microscopic analysis; assay type: functional; outline: as §2
[10] = target: T1, AMP-activated protein kinase, AMPK (Homo sapiens); test: Activation of AMPK in human UM-UC-3 cells assessed as decrease in p70S6K phosphorylation at 2 uM measured upto 12 hrs by Western blot analysis; assay type: cell-based; outline: as §1
[11] = target: T1, AMP-activated protein kinase, AMPK (Homo sapiens); test: Activation of AMPK in human UM-UC-3 cells assessed as decrease in mTOR phosphorylation at 2 uM measured upto 12 hrs by Western blot analysis; assay type: cell-based; outline: as §1
[12] = target: T1, AMP-activated protein kinase, AMPK (Homo sapiens); test: Activation of AMPK in human T24 cells assessed as decrease in 4EBP1 phosphorylation at 2 uM measured upto 12 hrs by Western blot analysis; assay type: cell-based; conditions: T-24; outline: as §1
T-24 [13] = test: Inhibition of colony formation in human T24 cells at 2 uM incubated for 6 to 8 days by crystal violet staining based assay; assay type: functional, cell-based; outline: as §3
UMUC3 [14] = test: Inhibition of colony formation in human UM-UC-3 cells at 2 uM incubated for 6 to 8 days by crystal violet staining based assay; assay type: functional, cell-based; outline: as §3
UMUC3 [15] = test: Inhibition of cell migration in human UM-UC-3 cells at 3 uM incubated for 24 and 48 hrs by cellular scratch assay based microscopic analysis; assay type: functional; outline: as §2
[16] = target: T1, AMP-activated protein kinase, AMPK (Homo sapiens); test: Activation of AMPK in human UM-UC-3 cells assessed as increase in AMPK phosphorylation at 2 uM measured upto 12 hrs by Western blot analysis; assay type: cell-based; outline: as §1
A2780 [17] = test: Antiproliferative activity against human A2780 cells assessed as reduction in cell viability incubated for 72 hrs by MTT assay; assay type: functional, cell-based; conditions: A2780, 72 h; outline: as §4
UMUC3 [18] = test: Antiproliferative activity against human UM-UC-3 cells assessed as reduction in cell viability incubated for 72 hrs by MTT assay; assay type: functional, cell-based; conditions: UMUC3, 72 h; outline: as §4
A2780 [19] = test: Inhibition of colony formation in human A2780 cells at 2 uM incubated for 6 to 8 days by crystal violet staining based assay; assay type: functional, cell-based; outline: as §3
[20] = target: T1, AMP-activated protein kinase, AMPK (Homo sapiens); test: Activation of AMPK in human UM-UC-3 cells assessed as decrease in 4EBP1 phosphorylation at 2 uM measured upto 12 hrs by Western blot analysis; assay type: cell-based; outline: as §1
HUVEC = test: Cytotoxicity against human HUVEC cells assessed as reduction in cell viability incubated for 72 hrs by MTT assay; assay type: cell-based
Outline: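 HUVEC were treated at 0–8 μM for 72 h, and viability was read from concentration-response curves. Values are the average of 3 independent experiments.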

A549 [21] = test: Inhibition of colony formation in human A549 cells at 2 uM incubated for 6 to 8 days by crystal violet staining based assay relative to control; assay type: functional; outline: as §3

Compound | pIC50 (A549 [6]) | pIC50 (HCT-116 [7]) | pIC50 (A2780 [17]) | pIC50 (T-24 [3]) | pIC50 (UMUC3 [18]) | also measured
CC(C)NC(=N)NC(=N)Nc1ccc(Cl)cc1 [PROGUANIL] | 5.42 | 5.08 | 4.89 | 4.74 | 4.79 | Activity [1]: Active; inhibition (A549 [2]): inactive; inhibition (HCT-116 [4]): Active; Activity [5]: inactive; Activity [8]: Active; inhibition (T-24 [9]): inactive; Activity [10]: Active; Activity [11]: Active; Activity [12]: Active; inhibition (T-24 [13]): Active; inhibition (UMUC3 [14]): Active; inhibition (UMUC3 [15]): inactive; Activity [16]: inactive; inhibition (A2780 [19]): Active; Activity [20]: Active
CCN(C)C(=N)NC(=N)Nc1ccc(C(F)(F)F)cc1 | 5.39 | 5.40 | 5.29 | 5.24 | 5.16 | –
CCN(CC)C(=N)NC(=N)Nc1ccc(C(F)(F)F)cc1 | 5.43 | 5.37 | 5.42 | 5.21 | 5.31 | –
CC(C)NC(=N)NC(=N)Nc1ccc(F)cc1 | 5.12 | < 4.30 | 4.55 | < 4.30 | < 4.30 | –
CC(C)NC(=N)NC(=N)Nc1ccc(F)c(F)c1 | 5.28 | < 4.30 | 4.59 | 4.35 | 4.60 | –
N=C(NC(=N)NC1CCCC1)Nc1ccc(F)cc1F | 5.40 | 4.53 | 4.83 | 4.42 | 4.74 | –
CCN(CC)C(=N)NC(=N)Nc1ccc(F)c(F)c1 | 5.11 | 4.40 | 4.69 | 4.35 | 4.66 | –

More lines, in order of rising pIC50 (A549 [6]), values ahead:

pIC50 (A549 [6]) | pIC50 (HCT-116 [7]) | pIC50 (A2780 [17]) | Compound | pIC50 (T-24 [3]) | pIC50 (UMUC3 [18]) | also measured
5.44 | 5.32 | 5.49 | CC(C)NC(=N)NC(=N)Nc1ccc(C(F)(F)F)cc1 | 5.32 | 5.28 | –
5.44 | 4.68 | 4.70 | CC(C)CNC(=N)NC(=N)Nc1ccc(F)cc1F | 4.39 | 4.76 | –
5.46 | 4.77 | 5.03 | N=C(NC(=N)NC1CCCC1)Nc1ccc(F)c(F)c1 | 4.60 | 5.14 | –
5.62 | 4.53 | 5.17 | CC(C)CNC(=N)NC(=N)Nc1ccc(F)c(F)c1 | 4.37 | 5.15 | –
5.74 | 5.42 | 5.60 | N=C(NC(=N)NC1CCCC1)Nc1ccc(C(F)(F)F)cc1 | 5.43 | 5.48 | inhibition (A549 [2]): Active; inhibition (HCT-116 [4]): Active; pIC50 (HUVEC): 5.14; inhibition (T-24 [9]): Active; inhibition (T-24 [13]): Active; inhibition (UMUC3 [14]): Active; inhibition (UMUC3 [15]): Active; inhibition (A2780 [19]): Active; inhibition at 2 µM (A549 [21]): 100%
5.82 | 5.74 | 5.82 | CCCCCCCNC(=N)NC(=N)Nc1ccc(F)c(F)c1 | 5.37 | 5.68 | inhibition (A549 [2]): Active; inhibition (HCT-116 [4]): Active; pIC50 (HUVEC): 5.19; inhibition (T-24 [9]): Active; inhibition (T-24 [13]): Active; inhibition (UMUC3 [14]): Active; inhibition (UMUC3 [15]): Active; inhibition (A2780 [19]): Active; inhibition at 2 µM (A549 [21]): 100%
5.89 | 5.46 | 5.68 | CC(C)CNC(=N)NC(=N)Nc1ccc(C(F)(F)F)cc1 | 5.51 | 5.70 | Activity [1]: Active; inhibition (A549 [2]): Active; inhibition (HCT-116 [4]): Active; pIC50 (HUVEC): 5.07; Activity [5]: Active; Activity [8]: Active; inhibition (T-24 [9]): Active; Activity [10]: Active; Activity [11]: Active; Activity [12]: Active; inhibition (T-24 [13]): Active; inhibition (UMUC3 [14]): Active; inhibition (UMUC3 [15]): Active; Activity [16]: Active; inhibition (A2780 [19]): Active; inhibition at 2 µM (A549 [21]): 100%; Activity [20]: Active
